From PubChem
An excerpt weighted towards active compounds, which were near 2.4% of everything screened.
MT stabilize HCS: stabilizes microtubules in HeLa cells | % tubulin-high responders, % at 10 µM | 200,000 tested, 0.83% active | HeLa tubulin immunostaining HCS, 24 h; share of cells brighter than vehicle mean+2SD;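 active = plate Z-score above 3 for both tubulin-high and condensed-nucleus cell shares, with cell loss under 80%, at 10 µM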;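 also: anti alpha tubulin signal scored within the nucleus-defined area of each cell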
HSV replic up: increases HSV replication in cells; HSV replication augmentation in cells, fold increase; maximum fold increase; 220,000 tested, 0.005% active; in the data active = maximum fold increase above about 1.5; tested in PC3 cells
INS promoter inh: TRM-6 insulin promoter activity inhibition; TRM-6 cells, insulin promoter-eGFP reporter, imaging; reporter expression induced with tamoxifen; inhibition, % at 2 µM; AID 1273; 130,000 tested, 0.9% active;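 active = inhibition above the mean plus 3 SD, with well images judged a real hit on visual review, cut at about 60% in these data, passing the limit was not always enough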
bCat nuc transl: beta-catenin nuclear translocation modulation; HeLa beta-catenin nuclear translocation, immunofluorescence imaging; nuclear translocation activity, % at 5 µM; 190,000 tested, 0.3% active; AID 1665;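 active = nuclear translocation activity above 50% at 5 µM, with a well cell count of 50 or more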;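 also: per-cell ratio of nuclear to cytoplasmic median beta-catenin stain intensity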
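Read-out: Nuclear/cytoplasmic beta-catenin signal ratio, % activation | Assay system: Human HeLa cell line | Times: 24 h compound exposure at 37°C, 5% CO2 | Signal: Fluorescence imaging of beta-catenin antibody stain plus DAPI | Dosing: 5 µM primary, 0.02–20 µM confirmation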
ROMK primary: human ROMK K+ channel modulation, primary screen. P48048. Tet-inducible ROMK, thallium flux fluorescence; actives lie on both sides. B-score at 10 µM. 130,000 tested, 2% active. AID 1918;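 active = signal ratio slope over the read window, or its plate-corrected B-score, at least 3 SD from the plate mean, either direction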;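 also: B-score of the F/F0 ratio slope over 7 to 12 s after thallium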
Target sequence (P48048 whole entry, looked up): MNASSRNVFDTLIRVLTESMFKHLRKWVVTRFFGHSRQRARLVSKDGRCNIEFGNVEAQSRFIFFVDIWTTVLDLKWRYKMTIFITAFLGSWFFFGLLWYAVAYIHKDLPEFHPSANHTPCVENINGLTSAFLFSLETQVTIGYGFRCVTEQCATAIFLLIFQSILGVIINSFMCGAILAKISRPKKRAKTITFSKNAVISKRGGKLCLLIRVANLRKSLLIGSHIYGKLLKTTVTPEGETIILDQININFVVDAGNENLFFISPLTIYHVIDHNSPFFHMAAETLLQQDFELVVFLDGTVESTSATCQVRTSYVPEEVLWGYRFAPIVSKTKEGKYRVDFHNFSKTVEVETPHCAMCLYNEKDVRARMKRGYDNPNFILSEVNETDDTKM
Of the large screens only hits and unclear results are named; the others gave an inactive call.

COC(=O)c1ccc(OC(=O)c2ccc(OC)cc2)c(OC)c1	none (no result: INS promoter inh)
Cc1ccc(S(=O)(=O)N2c3ccccc3CC2C)cc1 (stereo unspecified)	MT stabilize HCS 13.0 (no result: INS promoter inh)
COc1ccc(C2=NN(S(C)(=O)=O)C(c3cccs3)C2)cc1OC (stereo unspecified)	none (no result: MT stabilize HCS, INS promoter inh)
Cc1noc(C)c1CSc1nc2ccccc2c(=O)n1-c1ccc(Cl)cc1	MT stabilize HCS 40 (no result: bCat nuc transl)
COC(=O)c1sc2ccccc2c1-n1cccc1C(=O)C(=O)Nc1ccc(OC)cc1	MT stabilize HCS 22 (no result: bCat nuc transl, ROMK primary)
O=C(CNCC1CCCO1)NCc1ccco1 (stereo unspecified)	none (no result: INS promoter inh)
COc1ccc(/C=C2\C(=O)N(Cc3ccc(F)cc3)CC(=O)N2Cc2ccccc2)cc1	none (no result: INS promoter inh, ROMK primary)
COc1ccc(S(=O)(=O)Nc2cccc(-c3ccc4nncn4n3)c2)cc1F	MT stabilize HCS 29.8 (no result: INS promoter inh, ROMK primary)
C=CCNC(=S)/N=c1/ccccn1CCC	none (no result: MT stabilize HCS, INS promoter inh)
CCOc1ccc2nc(-c3ccccc3)[nH]c2c1	MT stabilize HCS 42.5, INS promoter inh 85.7, bCat nuc transl 78.1
CCC(=O)N1c2ccccc2NC2=C(C(=O)CC(c3ccco3)C2)C1c1ccco1 (stereo unspecified)	none
COc1ccc(C(N)=S)cc1	none
Cc1cc(=O)oc2c3c4c(cc12)OCCN4CCC3	none (no result: ROMK primary)
Fc1ccc(-c2n[nH]c(=S)n2CC2CCCO2)cc1 (stereo unspecified)	ROMK primary 2.45 (no result: INS promoter inh)
CCN(CC)CCNC(CC(=O)Nc1ccc(Cl)cc1Cl)C(=O)O (stereo unspecified)	INS promoter inh 93.8
CCOc1cc(/C=C(/C#N)C(=O)Nc2ccc(O)cc2)cc(Br)c1O	bCat nuc transl 62.1 (no result: HSV replic up, ROMK primary)
CCOC(=O)Nc1ccc2c(c1)N(C(=O)C(C)N1CCCC1)c1ccccc1CC2 (stereo unspecified)	none (no result: bCat nuc transl)
c1ccc2[nH]c(N3CCOCC3)nc2c1	INS promoter inh 61 (no result: ROMK primary)
COC(=O)C1=C(C)NC(=S)N(C(C)=O)C1c1ccccc1 (stereo unspecified)	INS promoter inh 77
CCOC(=O)CSc1nc2cc(OCC)ccc2cc1C#N	none (no result: INS promoter inh, ROMK primary)
COc1ccc2nc(NC(=O)c3cccc(OCc4c(C)noc4C)c3)sc2c1	MT stabilize HCS 30, bCat nuc transl 72 (no result: HSV replic up, INS promoter inh, ROMK primary)
Cc1cc(C)cc(OCc2nc3ncc(Br)cc3[nH]2)c1	MT stabilize HCS 34 (no result: bCat nuc transl)
O=C(CCn1c(=O)oc2ccccc21)N1CCCCCC1	none (no result: ROMK primary)
COc1cccc(OCc2nc3ncc(Br)cc3[nH]2)c1	MT stabilize HCS 36 (no result: INS promoter inh)
CC(C)c1ccc(S(=O)(=O)/N=C2/C=C(Sc3ncn[nH]3)C(=O)c3ccccc32)cc1	ROMK primary -2.6
CCOC(=O)C1(c2nc(N)cs2)COC(=O)C1 (stereo unspecified)	none (no result: INS promoter inh)
Cc1c(CN2CCC(CO)(CCOc3ccccc3)CC2)c(=O)n(-c2ccccc2)n1C	none (no result: INS promoter inh)
CNCC/C=C1/c2ccccc2CSc2ccccc21	bCat nuc transl inconclusive, ROMK primary -4.86
COc1ccc(-c2nc(NC(=O)C3CC(=O)N(c4ccc5c(c4)OCCO5)C3)sc2C)cc1 (stereo unspecified)	MT stabilize HCS 11.2 (no result: bCat nuc transl)
Cn1c(=O)c2c(ncn2CC(O)CNc2cccc(Cl)c2)n(C)c1=O (stereo unspecified)	none
COc1ccc(CCNC(=O)c2cccnc2SC)cc1	none
Cc1ccc(S(=O)(=O)CC(=O)Nc2ccc(Cl)cn2)cc1	INS promoter inh inconclusive
COc1ccc(C2C(C(=O)Nc3cc(OC)c(OC)c(OC)c3)c3ccccc3C(=O)N2C)cc1 (stereo unspecified)	bCat nuc transl 73
CC(=O)Cc1nsc(NC(=O)c2oc(-c3ccccc3Cl)cc2C)n1	none
CCCCCCCOc1ccc(OC(=O)c2ccncc2)cc1	none (no result: bCat nuc transl)
COc1cccc(Nc2nc3ccc(OC)cc3s2)c1	INS promoter inh 71
CO/N=C\CC(=O)Nc1ccc(Oc2ccccc2)cc1	MT stabilize HCS 27, bCat nuc transl 165 (no result: INS promoter inh)
CC(=O)Nc1ccc(NC(=O)CSc2nc(C)nc3sc(C)c(C)c23)cc1	none
O=C(O)CNC(=O)/C=C/c1ccc(Cl)cc1Cl	none (no result: INS promoter inh)
CCCCn1c(SCc2nc(N)nc(N3CCCCC3)n2)nc2c1c(=O)n(C)c(=O)n2C	none
CC(=O)NC1=C(C#N)C(c2ccccc2)c2c(ccc3ccccc23)O1 (stereo unspecified)	MT stabilize HCS 43, bCat nuc transl 58 (no result: INS promoter inh)
CCCCC(=O)NS(=O)(=O)c1ccc(NS(C)(=O)=O)cc1	none
CCN(CC)P(=O)(Nc1ccc(C)cc1Br)c1ccc(N(C)C)cc1NC(=O)c1ccco1 (stereo unspecified)	none (no result: ROMK primary)
CCN(CC)c1ccc(-c2n[nH]c(=S)n2-c2ccccc2)cc1	MT stabilize HCS 25 (no result: INS promoter inh)
CCC(C)c1ccc(NC(=O)C2CCCN(c3ncccn3)C2)cc1 (stereo unspecified)	MT stabilize HCS 36
COc1cccc(/C=N/n2c(-c3cc(C)[nH]n3)n[nH]c2=S)c1O	none (no result: MT stabilize HCS, INS promoter inh, ROMK primary)
Cc1ccc(NC(=O)CSc2nc3ccccc3c3nc4ccccc4n23)cc1	MT stabilize HCS 32.5, bCat nuc transl 148.2 (no result: INS promoter inh)
Cc1ccccc1OCC(=O)NNC(=O)Nc1ccc(Cl)cc1	bCat nuc transl 76 (no result: ROMK primary)
CC(C)(C)OC(=O)CN1C(=O)C(Sc2n[nH]c(-c3ccccc3)n2)CCc2ccccc21 (stereo unspecified)	none (no result: bCat nuc transl, ROMK primary)
Cc1ccc(C2=Nc3ccccc3N=C(C(Cl)Cl)C2)cc1	INS promoter inh 82.3
COc1cc(/C=N/NC(=O)c2ccccc2Cl)ccc1Oc1ccc([N+](=O)[O-])cn1	MT stabilize HCS 17.0 (no result: INS promoter inh)
CCOC(=O)COc1ccc(Br)cc1/C=C\c1[nH]c(=O)[nH]c(=O)c1[N+](=O)[O-]	none
O=C(O)c1ccccc1C(=O)Nc1ccc(-c2csc(-c3ccccc3)n2)cc1	none (no result: ROMK primary)
COc1cc(Cl)ccc1NC(=S)N(CCCN1CCOCC1)Cc1cn(C)c2ccccc12	none
Cc1ccc(S(=O)(=O)NCCC(=O)OCC(=O)NC(=O)c2cccn2C)cc1	none (no result: MT stabilize HCS, INS promoter inh, ROMK primary)
CCOC(=O)Nc1ccc2c(c1)N(C(=O)OC)c1ccccc1CC2	MT stabilize HCS 34 (no result: ROMK primary)
COc1ccc(C(=O)O/N=C(\N)Cc2ccc([N+](=O)[O-])cc2)c(OC)c1	none (no result: MT stabilize HCS, INS promoter inh, ROMK primary)
O=C(Nc1nc2ccc(S(=O)(=O)N3CCCC3)cc2s1)C1CCCCC1	MT stabilize HCS 34 (no result: HSV replic up, ROMK primary)
N#Cc1ccc(-c2cccs2)nc1SCc1cccnc1	bCat nuc transl 135.1 (no result: MT stabilize HCS, INS promoter inh, ROMK primary)
CCOc1ccc(Nc2oc(-c3ccc(Cl)cc3)nc2C#N)cc1	MT stabilize HCS 33 (no result: ROMK primary)
N#Cc1c(C(F)(F)F)cc(-c2cccs2)nc1SCc1cccnc1	MT stabilize HCS 42.1 (no result: bCat nuc transl, ROMK primary)
CCc1ccc(S(=O)(=O)NCCc2cn3cccc(C)c3n2)s1	none
COc1ccc(N2C(=O)[C@@H]3C(c4cccnc4)=NO[C@@H]3C2=O)cc1	none (no result: MT stabilize HCS, INS promoter inh, ROMK primary)
CCSc1ccccc1C(=O)Nc1ccc(S(=O)(=O)NC(C)=O)cc1	none (no result: INS promoter inh, ROMK primary)
COc1ccc2c(c1)c1ccccc1n2C	none
COc1cccc(-c2ccc(SCC(=O)c3ccccc3)nn2)c1	INS promoter inh 78
Cc1cccc(C)c1OCC(O)CN1CCC(CN2C(=O)c3cccc4cccc(c34)C2=O)CC1 (stereo unspecified)	none (no result: ROMK primary)
Cc1ccc(C2=NNC3(CCOC(C)(C)C3)S2)cc1 (stereo unspecified)	ROMK primary 2.5 (no result: INS promoter inh)
